# Laboratory results taken from ChEMBL document CHEMBL1255268, “Antimicrobial activities of Ceftaroline and ME1036 tested against clinical strains of community-acquired methicillin-resistant Staphylococcus aureus” (2008).
# Columns and labels:
# Assay type in all cases: functional
# [1] = system: Staphylococcus aureus; assay: Antimicrobial activity against community-acquired methicillin resistant Staphylococcus aureus expressing PVL gene and mec type IV gene assessed as susceptible strains by broth microdilution method
# Method in brief: (§1)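 Reference broth microdilution MICs per CLSI, with CLSI interpretive criteria (M100-S17) used for susceptible/resistant categories. Panel: 152 CA-MRSA clinical isolates from human infections, collected 2000–2005 at 47 US medical centres. Strains typed by multiplex PCR for SCCmec type (mecA as internal control), with products run on 2% agarose in Tris-acetate-EDTA and stained with ethidium bromide.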
# [2] = system: Staphylococcus aureus; assay: Antimicrobial activity against community-acquired methicillin resistant Staphylococcus aureus expressing PVL and mec type IV gene by broth microdilution method; method in brief: as §1
# [3] = system: Staphylococcus aureus; assay: Antimicrobial activity against community-acquired methicillin resistant Staphylococcus aureus expressing PVL and mec type IV gene assessed as resistant strains by broth microdilution method; method in brief: as §1
compound,measurement,setting,value
CC(=O)NC[C@H]1CN(c2ccc(N3CCOCC3)c(F)c2)C(=O)O1 [LINEZOLID],Activity,[1],100%
same,MIC50,[2],2 µg/mL
same,MIC90,[2],2 µg/mL
CCC[C@@H]1C[C@@H](C(=O)N[C@@H]([C@H]2O[C@H](SC)[C@H](O)[C@@H](O)[C@H]2O)[C@H](C)Cl)N(C)C1 [CLINDAMYCIN],Activity,[1],100%
same,MIC,[2],≤ 0.25 µg/mL
same,MIC50,[2],≤ 0.25 µg/mL
same,MIC90,[2],≤ 0.25 µg/mL
same,Activity,[3],0%
C[C@H]1COc2c(N3CCN(C)CC3)c(F)cc3c(=O)c(C(=O)O)cn1c23.C[C@H]1COc2c(N3CCN(C)CC3)c(F)cc3c(=O)c(C(=O)O)cn1c23.O [LEVOFLOXACIN],Activity,[1],92.8%
same,MIC50,[2],0.25 µg/mL
same,MIC90,[2],0.5 µg/mL
same,Activity,[3],7.2%
CN(C)[C@@H]1C(O)=C(C(N)=O)C(=O)[C@@]2(O)C(O)=C3C(=O)c4c(O)cccc4[C@@](C)(O)[C@H]3C[C@@H]12 [TETRACYCLINE],Activity,[1],94.7%
same,MIC,[2],≤ 0.5 µg/mL
same,MIC50,[2],≤ 0.5 µg/mL
same,MIC90,[2],≤ 0.5 µg/mL
same,Activity,[3],4.6%
CCCCCCCCCC(=O)N[C@@H](Cc1c[nH]c2ccccc12)C(=O)N[C@H](CC(N)=O)C(=O)N[C@@H](CC(=O)O)C(=O)N[C@@H]1C(=O)NCC(=O)N[C@@H](CCCN)C(=O)N[C@@H](CC(=O)O)C(=O)N[C@H](C)C(=O)N[C@@H](CC(=O)O)C(=O)NCC(=O)N[C@H](CO)C(=O)N[C@@H]([C@H](C)CC(=O)O)C(=O)N[C@@H](CC(=O)c2ccccc2N)C(=O)O[C@@H]1C,Activity,[1],100%
same,MIC,[2],0.25 µg/mL
same,MIC50,[2],0.25 µg/mL
same,MIC90,[2],0.5 µg/mL
same,Activity,[3],0%
CN[C@H](CC(C)C)C(=O)N[C@H]1C(=O)N[C@@H](CC(N)=O)C(=O)N[C@H]2C(=O)N[C@H]3C(=O)N[C@H](C(=O)N[C@H](C(=O)O)c4cc(O)cc(O)c4-c4cc3ccc4O)[C@H](O)c3ccc(c(Cl)c3)Oc3cc2cc(c3O[C@@H]2O[C@H](CO)[C@@H](O)[C@H](O)[C@H]2O[C@H]2C[C@](C)(N)[C@H](O)[C@H](C)O2)Oc2ccc(cc2Cl)[C@H]1O [VANCOMYCIN],Activity,[1],100%
same,MIC50,[2],1 µg/mL
same,MIC90,[2],1 µg/mL
same,Activity,[3],0%
CO/N=C(\C(=O)N[C@@H]1C(=O)N2C(C(=O)O)=C(CSc3nc(=O)c(O)nn3C)CS[C@H]12)c1csc(N)n1 [CEFTRIAXONE],Activity,[1],0%
same,MIC50,[2],32 µg/mL
same,MIC90,[2],> 32 µg/mL
same,Activity,[3],98.7%
C[C@@H](O)[C@H]1C(=O)N2C(C(=O)[O-])=C(c3cn4cnc(C(=O)c5ccc[n+](CC(N)=O)c5)c4s3)[C@H](C)[C@H]12,MIC50,[2],0.12 µg/mL
same,MIC90,[2],0.25 µg/mL
CC[C@H]1OC(=O)[C@H](C)[C@@H](O[C@H]2C[C@@](C)(OC)[C@@H](O)[C@H](C)O2)[C@H](C)[C@@H](O[C@@H]2O[C@H](C)C[C@H](N(C)C)[C@H]2O)[C@](C)(O)C[C@@H](C)C(=O)[C@H](C)[C@@H](O)[C@]1(C)O [ERYTHROMYCIN],Activity,[1],1.3%
same,MIC50,[2],> 8 µg/mL
same,MIC90,[2],> 8 µg/mL
same,Activity,[3],98%
C[C@@H](O)[C@H]1C(=O)N2C(C(=O)O)=C(SCCNC=N)C[C@H]12 [IMIPENEM ANHYDROUS],Activity,[1],100%
same,MIC,[2],≤ 0.5 µg/mL
same,MIC50,[2],≤ 0.5 µg/mL
same,MIC90,[2],≤ 0.5 µg/mL
same,Activity,[3],0%
C[C@@H](O)[C@H]1C(=O)N2C(C(=O)O)=C(S[C@@H]3CN[C@H](C(=O)N(C)C)C3)[C@H](C)[C@H]12 [MEROPENEM],Activity,[1],98%
same,MIC50,[2],2 µg/mL
same,MIC90,[2],2 µg/mL
same,Activity,[3],0%
